In paper PMC6510378 (Clinical and Translational Science, 2019):

How the values were obtained:
11β‐HSD1 = 11β‐HSD1 (Homo sapiens, UniProt P28845); experiment: Urine 11β-HSD1 activity; format: in vivo
How it was run: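 Hepatic 11β-HSD1 activity was taken as the urinary ratio of (5α + 5β)-tetrahydrocortisol to tetrahydrocortisone. In the single-dose study, urine was collected predose to 72 h. In the high-dose multiple-dose part, cumulative amounts excreted were measured on days 1 and 18. In the low-dose part, first morning void samples were used, with baseline on day –1 and follow-up through days 16–21 and day 28.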

11β‐HSD2 [1] = biological target: T1, 11β‐HSD2 (Homo sapiens, UniProt P80365); experiment: Urine 11β-HSD2 activity; format: in vivo; conditions: up to 50 mg q.d. for 14 days
T1 sequence (P80365 1-405): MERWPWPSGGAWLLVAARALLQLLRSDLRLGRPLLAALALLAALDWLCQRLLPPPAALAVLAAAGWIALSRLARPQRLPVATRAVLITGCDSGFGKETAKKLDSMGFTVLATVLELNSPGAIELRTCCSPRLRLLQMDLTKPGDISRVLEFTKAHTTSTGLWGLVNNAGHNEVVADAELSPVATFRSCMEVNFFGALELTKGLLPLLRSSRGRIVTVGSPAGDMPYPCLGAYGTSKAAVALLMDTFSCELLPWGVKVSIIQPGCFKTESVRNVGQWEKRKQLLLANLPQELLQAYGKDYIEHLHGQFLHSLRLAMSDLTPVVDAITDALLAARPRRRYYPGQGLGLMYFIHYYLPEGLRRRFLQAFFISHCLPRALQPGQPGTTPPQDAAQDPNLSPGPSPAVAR
How it was run: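 Renal 11β-HSD2 activity was taken as the urinary cortisol/cortisone ratio. Subjects were healthy young Japanese, young non-Japanese and elderly non-Japanese adults on oral placebo or drug (10, 20 or 50 mg), single dose day 1 then once daily on days 5–18. The ratio was assessed on days 1 and 18.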

[2] = test system: models of neuropathic and dysfunctional pain; conditions: rats; cited from earlier work
human 11β‐HSD1 = conditions: competitive binding; ref Internal study reports 3662‐PH‐0001 and 3662‐PH‐0001‐0004; cited from earlier work
[3] = SAD study plasma PK, single oral dose, healthy young subjects; format: in vivo, human; conditions: for Cmax / Tmax / AUC(0-inf) / half-life: human, plasma, po; for AUC(0-inf): AUCinf; for half-life: t½
How it was run: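 Healthy adults aged 18–55, randomized 6 active : 2 placebo per cohort, received a single fasted oral dose (1–60 mg) with 240 mL water. Serial blood was drawn predose to 72 h, plus 96 and 120 h in the 6, 30 and 60 mg cohorts. Plasma drug was measured by validated HPLC-MS/MS, with below-limit values set to zero. Dose proportionality used a power model on log-transformed dose.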

11β‐HSD2 [4] = conditions: at concentrations < 3,000 nM; ref Internal study reports 3662‐PH‐0001 and 3662‐PH‐0001‐0004; cited from earlier work
[5] = Safety and tolerability, SAD study; format: in vivo, human
How it was run: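 Safety was assessed from treatment-emergent adverse events: nature, frequency, severity, onset/offset and relatedness to study drug, coded by MedDRA system organ class. Also assessed were haematology, serum chemistry, urinalysis, physical examination with vital signs, and ECGs. CNS scales used were Bond and Lader VAS, ARCI-49 and Profile of Mood States. Data were summarized descriptively.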

[6] = Urine PK, 10-mg, 20-mg and 50-mg cohorts; format: in vivo, human; conditions: parent ASP3662
How it was run: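 Urine drug concentration was measured by validated HPLC-MS/MS. Subjects were healthy young Japanese, young non-Japanese and elderly non-Japanese adults given oral doses of 10, 20 or 50 mg: single dose day 1, 4-day washout, then once daily on days 5–18. Dosing was fasted on PK days.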

[7] = 3 mg, Median, single oral dose 3 mg, n=6
[8] = 3 mg, Min–max, single oral dose 3 mg, n=6
[9] = 6 mg, Mean (SD), single oral dose 6 mg, n=6
[10] = 6 mg, Median, single oral dose 6 mg, n=6
[11] = 6 mg, Min–max, single oral dose 6 mg, n=6
[12] = 10 mg, Mean (SD), single oral dose 10 mg, n=3
[13] = 10 mg, Median, single oral dose 10 mg, n=3
[14] = 10 mg, Min–max, single oral dose 10 mg, n=3
[15] = 10 mg, Median, single oral dose 10 mg, n=6
[16] = 10 mg, Min–max, single oral dose 10 mg, n=6
[17] = 30 mg, Mean (SD), single oral dose 30 mg, n=6
[18] = 30 mg, Median, single oral dose 30 mg, n=6
[19] = 30 mg, Min–max, single oral dose 30 mg, n=6
[20] = 60 mg, Mean (SD), single oral dose 60 mg, n=6
[21] = 60 mg, Median, single oral dose 60 mg, n=6
[22] = 60 mg, Min–max, single oral dose 60 mg, n=6

Chain of 11β‐HSD1 (P28845 whole entry): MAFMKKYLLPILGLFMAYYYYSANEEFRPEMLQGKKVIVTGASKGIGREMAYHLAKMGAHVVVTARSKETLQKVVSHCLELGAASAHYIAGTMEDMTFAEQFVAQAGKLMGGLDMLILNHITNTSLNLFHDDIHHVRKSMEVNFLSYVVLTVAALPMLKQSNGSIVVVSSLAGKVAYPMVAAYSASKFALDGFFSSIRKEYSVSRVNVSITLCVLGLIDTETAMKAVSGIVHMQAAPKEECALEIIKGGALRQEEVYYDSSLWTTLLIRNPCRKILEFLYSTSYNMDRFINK

## Cn1c(-c2ccc(C(N)=O)cc2F)nnc1C(C)(C)Oc1c(F)cc(Cl)cc1F [ASP3662]
11β‐HSD1; 16 days after discontinuation of multiple doses, even lowest dose 0.2 mg
  return of 11β‐HSD1 activity to baseline: incomplete
11β‐HSD1; clinical PD data referred to in the dose rationale
  dose achieving full inhibition of peripheral 11β‐HSD1: 3 mg
11β‐HSD1; multiple daily doses
  dose achieving full inhibition of 11β‐HSD1: ≥ 2 mg
11β‐HSD1; nadir at doses of 2 mg and above
  11β‐HSD1 activity ratio at maximal inhibition: ~ 0.1 ratio
11β‐HSD2 [1]
  change in urinary cortisol to cortisone ratio relative to PBO: no noteworthy changes
[2]
  analgesic effects: significant analgesic effects
Human 11β‐HSD1
  Ki: 5.3 nM
[3]; 1 mg, Mean (SD), single oral dose 1 mg, n=6
  Cmax: 0.0433 ng/mL
[3]; 1 mg, Min–max, single oral dose 1 mg, n=6
  Cmax: < 0.14 ng/mL
[3]; 1 mg, Median, single oral dose 1 mg, n=2
  Tmax: 0.75 h
[3]; 1 mg, Min–max, single oral dose 1 mg, n=2
  Tmax: 0.5 to 1 h
[3]; 3 mg, Mean (SD), single oral dose 3 mg, n=6
  Cmax: 3.54 ng/mL
[3]; [7]
  Cmax: 1.6 ng/mL
  Tmax: 2.5 h
[3]; [8]
  Cmax: 0.38 to 9.24 ng/mL
  Tmax: 1 to 4.02 h
[3]; [9]
  AUC(0-inf): 405 ng·h/mL
  Cmax: 28 ng/mL
  half-life: 37.7 h
[3]; [10]
  AUC(0-inf): 410 ng·h/mL
  Cmax: 30.5 ng/mL
  Tmax: 1.75 h
  half-life: 37.9 h
[3]; [11]
  AUC(0-inf): 169 to 660 ng·h/mL
  Cmax: 10.8 to 43.7 ng/mL
  Tmax: 1 to 4 h
  half-life: 28.5 to 46.3 h
[3]; [12]
  AUC(0-inf): 858 ng·h/mL
  half-life: 19.5 h
[3]; [13]
  AUC(0-inf): 953 ng·h/mL
  half-life: 21.9 h
[3]; [14]
  AUC(0-inf): 620 to 1000 ng·h/mL
  half-life: 13.7 to 23 h
[3]; 10 mg, Mean (SD), single oral dose 10 mg, n=6
  Cmax: 64 ng/mL
[3]; [15]
  Cmax: 60.9 ng/mL
  Tmax: 1.75 h
[3]; [16]
  Cmax: 49 to 93.6 ng/mL
  Tmax: 1 to 6 h
[3]; [17]
  AUC(0-inf): 3620 ng·h/mL
  Cmax: 258 ng/mL
  half-life: 17.6 h
[3]; [18]
  AUC(0-inf): 3370 ng·h/mL
  Cmax: 239 ng/mL
  Tmax: 3.5 h
  half-life: 17.4 h
[3]; [19]
  AUC(0-inf): 1630 to 6770 ng·h/mL
  Cmax: 151 to 386 ng/mL
  Tmax: 1.5 to 4 h
  half-life: 14.5 to 20.2 h
[3]; [20]
  AUC(0-inf): 8190 ng·h/mL
  Cmax: 595 ng/mL
  half-life: 14.8 h
[3]; [21]
  AUC(0-inf): 8460 ng·h/mL
  Cmax: 566 ng/mL
  Tmax: 3.5 h
  half-life: 14.6 h
[3]; [22]
  AUC(0-inf): 5440 to 12500 ng·h/mL
  Cmax: 439 to 865 ng/mL
  Tmax: 2 to 4 h
  half-life: 13.1 to 17.3 h
[3]; single oral dose 6 mg, n=6
  CL/F, Mean (SD): 18.38 (9.909) L/hour
  CL/F, Median: 15.62 L/h
  CL/F, Min–max: 9.09 to 35.4 L/h
[3]; single oral dose 10 mg, n=3
  CL/F, Mean (SD): 12.20 (3.403) L/hour
  CL/F, Median: 10.49 L/h
  CL/F, Min–max: 9.99 to 16.1 L/h
[3]; single oral dose 30 mg, n=6
  CL/F, Mean (SD): 10.05 (4.856) L/hour
  CL/F, Median: 9.012 L/h
  CL/F, Min–max: 4.43 to 18.4 L/h
[3]; single oral dose 60 mg, n=6
  CL/F, Mean (SD): 7.933 (2.407) L/hour
  CL/F, Median: 7.091 L/h
  CL/F, Min–max: 4.81 to 11.0 L/h
11β‐HSD2 [4]
  inhibition of 11β‐HSD2: no inhibition
[5]; after a single dose of 6 mg
  clinically relevant finding (vital signs): clinically significant orthostatic hypotension
[5]; single oral doses up to 60 mg
  overall safety and tolerability: safe and well tolerated
[6]
  amount recovered from urine: < 0.3 % of the administered dose
